Measured values as given in PMC8526403 (ACS chemical biology, 2021).
“Also recorded” adds a separate entry of the source.

How the values were obtained:
3-OST-4 [1] = biological target: T1, 3-OST-4 (Homo sapiens, UniProt Q9Y661); assay: Reactivity of 12-mers and HS to 3-OST-4 modification; format: biochemical; conditions: 12-mer substrates compared to HS polysaccharide
T1 sequence (Q9Y661 163-456): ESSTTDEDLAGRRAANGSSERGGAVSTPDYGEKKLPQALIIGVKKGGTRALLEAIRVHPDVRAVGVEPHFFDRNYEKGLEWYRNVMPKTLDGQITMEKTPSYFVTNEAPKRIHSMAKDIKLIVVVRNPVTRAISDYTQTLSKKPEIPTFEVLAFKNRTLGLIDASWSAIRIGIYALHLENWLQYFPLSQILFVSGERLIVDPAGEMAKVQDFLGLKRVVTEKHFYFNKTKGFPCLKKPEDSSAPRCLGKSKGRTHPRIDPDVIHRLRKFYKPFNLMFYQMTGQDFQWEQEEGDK
Procedure, shortened: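 Each 12-mer (10 μg) was incubated with 3-OST-4 (5 μL of 0.8 mg mL−1 stock) in 100 μL of 50 mM Tris-HCl, pH 7.5. The reaction contained [35S]PAPS (5 μM, 1.2 × 10^5 cpm) and ran 1 h at 37 °C. Product was recovered on DEAE and 35S counted as cpm. A no-substrate reaction served as background.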

[2] = system: acetaminophen overdosed mice; conditions: acetaminophen overdose model; cited from earlier work
tau protein = tau protein (Homo sapiens, UniProt P10636); assay: Binding of biotinylated oligosaccharides to Cy5-labeled tau; conditions: biotinylated oligosaccharide
Chain of tau protein (P10636 1-441 isoform P10636-8): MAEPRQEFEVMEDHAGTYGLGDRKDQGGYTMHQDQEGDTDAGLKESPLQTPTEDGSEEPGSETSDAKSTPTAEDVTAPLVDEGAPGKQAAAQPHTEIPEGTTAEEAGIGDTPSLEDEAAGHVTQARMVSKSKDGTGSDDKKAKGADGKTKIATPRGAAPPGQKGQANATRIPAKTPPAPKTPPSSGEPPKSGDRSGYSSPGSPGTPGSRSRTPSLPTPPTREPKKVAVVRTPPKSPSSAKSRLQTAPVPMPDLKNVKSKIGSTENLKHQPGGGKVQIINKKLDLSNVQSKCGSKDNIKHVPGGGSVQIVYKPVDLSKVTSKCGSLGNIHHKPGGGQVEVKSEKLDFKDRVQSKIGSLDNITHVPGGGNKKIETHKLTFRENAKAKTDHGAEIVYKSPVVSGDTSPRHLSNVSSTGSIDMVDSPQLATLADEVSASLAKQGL
Procedure, shortened: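 Biotinylated oligosaccharides (~10 nmol) were incubated overnight at 4 °C with Cy5-labeled tau (5 μg) in 20 mM HEPES, pH 7.2, 100 mM NaCl, 1% BSA. Complexes were captured on streptavidin agarose and washed 3× in HEPES/250 mM NaCl, then 2× in PBS. Tau was released with heparin lyases II (14 μg) and III (20 μg) over 4 h at RT. Released tau was resolved on 4–12% Bis-Tris gels, read by fluorescence scanning and quantified.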

[3] = system: acetaminophen overdosed mice; assay: Hepatoprotection in acetaminophen overdosed mice; format: in vivo, mouse
factor IIa (FIIa) = factor IIa (FIIa) (Homo sapiens, UniProt P01008); assay: Anti-FIIa activity; format: biochemical
Chain of factor IIa (FIIa) (P01008 33-464): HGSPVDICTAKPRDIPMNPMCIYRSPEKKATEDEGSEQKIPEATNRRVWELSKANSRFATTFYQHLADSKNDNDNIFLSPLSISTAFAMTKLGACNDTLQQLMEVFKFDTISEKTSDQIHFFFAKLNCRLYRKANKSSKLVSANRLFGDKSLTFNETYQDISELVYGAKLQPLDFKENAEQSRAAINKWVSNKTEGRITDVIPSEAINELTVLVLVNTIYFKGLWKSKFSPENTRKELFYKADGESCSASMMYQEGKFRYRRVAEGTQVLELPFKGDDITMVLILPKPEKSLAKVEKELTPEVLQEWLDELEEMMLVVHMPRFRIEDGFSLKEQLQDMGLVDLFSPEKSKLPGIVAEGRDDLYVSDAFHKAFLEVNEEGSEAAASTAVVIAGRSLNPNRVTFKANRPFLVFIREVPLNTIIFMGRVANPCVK

HMGB1 = biological target: T2, HMGB1 (Mus musculus, UniProt P63158); assay: Binding of biotinylated oligosaccharides to HMGB1; conditions: biotinylated oligosaccharide, mouse liver lysate; for fold increase in binding to HMGB-1 compared to negative control NS6S 8-mer: Western band intensity
T2 sequence (P63158 1-215): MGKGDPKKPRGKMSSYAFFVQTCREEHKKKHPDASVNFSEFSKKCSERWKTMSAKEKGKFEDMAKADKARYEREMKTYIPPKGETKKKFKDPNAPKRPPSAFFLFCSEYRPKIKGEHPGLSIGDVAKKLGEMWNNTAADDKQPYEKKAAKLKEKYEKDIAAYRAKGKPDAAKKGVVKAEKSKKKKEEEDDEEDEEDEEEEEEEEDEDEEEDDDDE
Procedure, shortened: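 Biotinylated oligosaccharides (~20 nmol) were mixed with fresh mouse liver lysate containing HMGB1 in 20 mM HEPES, pH 7.2, 100 mM NaCl, 1% BSA. Incubation was overnight at 4 °C. Complexes were captured on streptavidin agarose and washed 5× in 20 mM HEPES/250 mM NaCl, pH 7.2. They were eluted in LDS buffer and blotted with rabbit monoclonal anti-HMGB1 plus HRP secondary. Bands were quantified densitometrically.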

human FXa = human FXa (Homo sapiens, UniProt P01008); assay: Anti-FXa activity; format: biochemical; conditions: for fold increase of anti-FXa IC50 compared to HSoligo 9: ratio of IC50 values; for anti-FXa IC50: with antithrombin, 0–5000 ng/mL
Chain of human FXa (P01008 33-464): as the sequence (P01008 33-464) above
Procedure, shortened: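 Human FXa at 50 U/mL in PBS. Test compound dissolved in PBS at 0–5000 ng/mL, preincubated with antithrombin (35 μg/mL) for 2 min at 37 °C. FXa added for 4 min at 37 °C, then diluted S-2765 (1 mg mL−1). A405 read continuously for 5 min. Maximum slope divided by control maximum slope gives % FXa activity.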

3-OST-4 [4] = biological target: T1, 3-OST-4; assay: 3-OST-4 modification of oligosaccharide substrates, anion exchange HPLC analysis; format: biochemical; conditions: for sulfation by 3-OST-4 (in words): HPLC analysis of substrate with or without 3-OST-4 modification
Procedure, shortened: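 Recombinant human 3-OST-4 (E163–K456) was expressed in Sf9 insect cells and purified on heparin then Ni-Sepharose. Oligosaccharide substrates were incubated overnight at 37 °C with PAPS and 3-OST-4 (0.8 mg mL−1 stock) in 50 mM Tris, pH 7.2, with 2 mM CaCl2. For the 8-mer substrate C, 2 mM MnCl2 was also present. Conversion was followed by anion exchange HPLC.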

| Substance | reactivity toward 3-OST-4 modification (in words) (3-OST-4 [1]) | anti-IIa IC50 (factor IIa (FIIa)) | anti-FXa IC50 (human FXa) | also measured |
| --- | --- | --- | --- | --- |
| GlcNAc-(GlcA-GlcNAc)5-GlcA-pNP [12-mer NAc] | not substrates | – | – | – |
| GlcNS6S-(GlcA-GlcNS6S)5-GlcA-pNP [12-mer NS6S] | not substrates | – | – | – |
| GlcNS6S-GlcA-(GlcNS6S-IdoA2S)4-GlcNS6S-GlcA-pNP [12-mer NS2S6S] | not substrates | – | – | – |
| GlcNS6S-GlcA-GlcNS3S6S-IdoA2S-GlcNS6S-IdoA2S-GlcNS6S-IdoA2S-GlcNS6S-IdoA2S-GlcNS6S-IdoA2S-GlcNS6S-IdoA2S-GlcNS6S-IdoA2S-GlcNS6S-GlcA-Biotin [18-mer AXa] | – | – | – | hepatoprotection effect [2]: does not display the hepatoprotection effect |
| GlcNS6S-GlcA-GlcNS6S-GlcA2S-GlcNS3S6S-GlcA2S-GlcNS3S6S-GlcA2S-pNP [HSoligo 7] | – | lacks anti-FIIa activity; also recorded: no inhibition | 0.0795 µg/mL | binding to tau, fold higher than 8-mer NS6S (tau protein): 2 fold; binding to tau, fold higher than HSoligo 4 (tau protein): 4 fold; level of binding to tau relative to 18-mer AXa (in words) (tau protein): comparable to 18-mer AXa; hepatoprotection: plasma level of alanine aminotransferase (ALT) [3]: did not find a decrease; extent of binding to HMGB1 relative to positive control 18-mer AXa (in words) (HMGB1): comparable to that of 18-mer AXa; fold increase in binding to HMGB-1 compared to negative control NS6S 8-mer (HMGB1): 15 fold; fold increase of anti-FXa IC50 compared to HSoligo 9 (human FXa): 3.5 fold |
| GlcNS6S-GlcA-GlcNS6S-GlcA2S-GlcNS3S6S-GlcA2S-pNP [HSoligo 5] | – | no inhibition | 0.1544 µg/mL | – |
| GlcNS6S-GlcA-GlcNS6S-GlcA2S-GlcNS3S6S-GlcA-pNP [HSoligo 4] | – | no inhibition | 0.3114 µg/mL | fold increase in binding to HMGB-1 compared to negative control NS6S 8-mer (HMGB1): 6 fold; fold increase of anti-FXa IC50 compared to HSoligo 9 (human FXa): 6.9 fold |
| GlcNS6S-GlcA-GlcNS6S-GlcA2S-GlcNS3S6S-IdoA2S-GlcNS-GlcA-pNP [HSoligo 9] | – | no inhibition | 0.0225 µg/mL | – |
| GlcNS-(GlcA-GlcNS)5-GlcA-pNP [12-mer NS] | Lower reactivity | – | – | – |
| GlcNS-GlcA-(GlcNS-IdoA2S)4-GlcNSGlcA-pNP [12-mer NS2S] | preferably sulfates | – | – | – |
| GlcNS-GlcA-GlcNS-GlcA2S-GlcNS3S-IdoA2S-GlcNS-GlcA-pNP [HSoligo 8] | – | no inhibition | no inhibition | – |
| GlcNS-GlcA-GlcNS-GlcA2S-GlcNS-GlcA2S-pNP [6-mer substrate E] | – | – | – | sulfation by 3-OST-4 (in words) (3-OST-4 [4]): highly reactive |
| GlcNS-GlcA-GlcNS-GlcA2S-GlcNS-GlcA-pNP [6-mer substrate D] | – | – | – | sulfation by 3-OST-4 (in words) (3-OST-4 [4]): nearly quantitatively converted |
| GlcNS-GlcA-GlcNS-GlcA-GlcNS-IdoA2S-GlcNS-GlcA-pNP [8-mer substrate B] | – | – | – | sulfation by 3-OST-4 (in words) (3-OST-4 [4]): failed to sulfate |
| GlcNS-GlcA-GlcNS-IdoA2S-GlcNS-IdoA2S-GlcNS-GlcA-pNP [8-mer substrate C] | – | – | – | substrate converted to 3-O-sulfated product after 3-OST-4 modification (3-OST-4 [4]; HPLC, conversion to HSoligo 1): about 71% |
